Screening data deposited in PubChem by several laboratories.
Sampled rows, rich in hits. Any-hit rate of the full collection: about 2.5%.
ADAM17 inh – inhibits human ADAM17; P78536; recombinant ADAM17, EDANS/DABCYL FRET peptide cleavage; inhibition, % at 6.95 µM; 0.83% of 370,000 active; AID 720648;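 active = inhibition above the mean of compounds lying between control limits plus 3 SD, set per campaign, cut at about 8.5% in these data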
GASC-1 inh – human JMJD2C demethylase inhibition; Q9H3R0; GST-JMJD2C(1-420) H3K9me3 demethylation, DELFIA europium; inhibition, % at 2.35 µM; 0.069% of 330,000 active; AID 2099;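 active = more than half of a compound's replicate wells show inhibition beyond 50%, single wells judged on their own value; inconclusive = some, but no more than half, of replicates pass 50% inhibition; inactive = no replicate passes 50% inhibition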;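 also: signal counts dimethyl H3K9 product captured on neutravidin plate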
ADAM10 inh – inhibitors of human ADAM10. O14672. recombinant ADAM10, EDANS/DABCYL FRET peptide cleavage, 3 h. inhibition, % at 7 µM. 0.62% of 370,000 active;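 active = inhibition above a per-campaign cutoff equal to the mean of compounds falling between control-based bounds plus 3 SD, cut at about 20% in these data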
proKLK7 act – activates the human kallikrein-7 zymogen. activation, % at 7 µM. P49862. 0.9% of 370,000 active. purified proKLK7, EDANS-DABCYL substrate fluorescence; 100% is mature enzyme control, 0% vehicle;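 active = activation above the mean of all tested compounds plus 3 SD, computed per campaign excluding outliers beyond control limits, cut at about 13% in these data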
Target sequence (P49862 whole entry, looked up): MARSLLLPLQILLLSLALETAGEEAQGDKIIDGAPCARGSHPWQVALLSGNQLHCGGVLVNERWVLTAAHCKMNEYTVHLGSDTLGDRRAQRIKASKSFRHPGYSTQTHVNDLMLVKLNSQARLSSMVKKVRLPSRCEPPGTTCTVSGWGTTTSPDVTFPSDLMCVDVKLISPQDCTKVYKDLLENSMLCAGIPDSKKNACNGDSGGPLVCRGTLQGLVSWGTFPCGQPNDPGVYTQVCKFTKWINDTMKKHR
NR2E3 ag-1 – agonists of human NR2E3 nuclear receptor; Q9Y5X4; CHO-S Gal4-NCOR/VP16-NR2E3 two-hybrid, luciferase; inhibition of corepressor binding, % at 3.98 µM; 0.35% of 360,000 active;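 active = inhibition above the mean of all tested compounds plus 3 SD, cut at about 70% in these data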;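 also: higher means lower luciferase signal from less NR2E3 corepressor binding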
Target sequence (Q9Y5X4 whole entry, looked up, the tested form may be a part): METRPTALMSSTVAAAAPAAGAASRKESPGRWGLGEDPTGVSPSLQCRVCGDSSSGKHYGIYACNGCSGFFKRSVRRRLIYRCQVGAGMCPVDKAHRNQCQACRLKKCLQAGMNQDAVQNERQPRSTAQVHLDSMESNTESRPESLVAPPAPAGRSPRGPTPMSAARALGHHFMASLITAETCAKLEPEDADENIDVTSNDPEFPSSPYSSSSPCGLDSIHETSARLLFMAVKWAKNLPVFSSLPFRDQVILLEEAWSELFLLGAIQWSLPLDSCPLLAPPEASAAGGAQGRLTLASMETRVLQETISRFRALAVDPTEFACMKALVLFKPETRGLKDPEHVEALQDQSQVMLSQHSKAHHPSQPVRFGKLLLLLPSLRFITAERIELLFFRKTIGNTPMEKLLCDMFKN
NR2E3 ag-2 – NR2E3 (human) agonism; GST-NR2E3/biotin-RetCOR TR-FRET, 1536-well; inhibition of corepressor binding, % at 4.78 µM; 0.12% of 320,000 active; AID 2300;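 active = percent inhibition above the cutoff of mean plus 3 SD of all tested compounds, set per screening campaign, cut at about 20% in these data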
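Format: 1536-well format; test system: GST-NR2E3 and biotin-RetCOR proteins; read-out basis: percent inhibition of TR-FRET ratio; timing: 5 h incubation at 4 °C; detection: time-resolved FRET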
ADAM10 ctr – ADAM10 inhibition, counter-screen for ADAM17 exosite hits. shares compounds with ADAM17 inh. recombinant ADAM10, EDANS/DABCYL FRET peptide cleavage, 3 h. inhibition, % at 6.95 µM. 47% of 2,900 active. AID 743256;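 active = mean inhibition over the triplicate runs exceeds the activity threshold set in the earlier primary screen, cut at about 20% in these data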
ADAM17 confirm – confirmation of inhibitors of human ADAM17 | shares compounds with ADAM17 inh | 65% of 2,900 active | recombinant ADAM17, EDANS/DABCYL QFRET peptide cleavage | inhibition, % at 6.95 µM;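 active = mean inhibition across replicates above the hit cutoff set in the primary screen, cut at about 8.5% in these data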
Numbers stand for hits; - = inactive; ? = inconclusive; . = not tested or not shown.

SMILES	ADAM17 inh	GASC-1 inh	ADAM10 inh	proKLK7 act	NR2E3 ag-1	NR2E3 ag-2	ADAM10 ctr	ADAM17 confirm
CN(C)c1ccc(-c2ccnc3c2CC(C)(C(=O)NCC2CC2)O3)cc1 (stereo not drawn)	-	.	-	-	-	.	.	.
CCC(C)Sc1ccc([C@@H]2[C@@H]3C(=O)N(CC)C(=O)[C@@H]3[C@]3(C(=O)OC)CCCCN23)cc1OC (stereo partly drawn)	9.2	.	-	-	-	.	-	-
CN(C)c1ccc(NC(=O)NC2CCCCN(Cc3cccc(Cl)c3)C2=O)cc1 (stereo not drawn)	-	.	-	-	.	.	.	.
CC(C)=CCc1c(O)ccc(C(=O)Cc2ccccc2)c1O	10.5	-	-	-	-	-	23.7	12.6
CCCCCN(C(=O)CCc1cn(CCCCC)c2ccccc12)c1ccc(Oc2cccnc2)cc1	-	.	-	-	.	.	.	.
CCCSc1ccc([C@@H]2[C@H]3C(=O)N(CC)C(=O)[C@H]3[C@]3(C(=O)OC)CCCN23)cc1	13.3	-	-	-	-	-	-	-
CCOC(=O)C1=NOC(C(C)=O)(C(=O)NC2CCCC2)C1 (stereo not drawn)	-	.	-	-	.	.	.	.
CCCOc1ccc(C2/C(=C(\O)c3c(C)[nH]c(C(=O)OC)c3C)C(=O)C(=O)N2CCN(C)C)cc1 (stereo not drawn)	9.9	-	-	-	-	-	-	-
CC1CN(C(=O)c2cc(S(=O)(=O)N3CCN(c4ccccc4)CC3)ccc2Cl)CC(C)O1 (stereo not drawn)	-	-	-	-	-	-	.	.
COc1ccc(CCNC(=O)Cc2ccc([N+](=O)[O-])cc2)cc1OC	-	-	-	-	-	-	.	.
CC1(C(=O)NS(=O)(=O)Cc2ccccc2)CCN1C(=O)C1(c2ccc(Cl)cc2)CC1 (stereo not drawn)	9.6	.	-	-	-	.	-	-
CC1(Cc2ccc(OC(F)(F)F)cc2)C(=O)Nc2c(Cl)ccc(Cl)c21 (stereo not drawn)	9.7	.	-	-	-	.	30.6	15.3
CCCN(C(=O)c1cn(CCC)c2ccccc12)c1ccc(Oc2cccnc2)cc1	10.5	.	-	-	.	.	-	9.1
CC1=C(C(=O)OCCNC(=O)c2ccccc2O)C(c2ccccc2[N+](=O)[O-])C(C(=O)OCC2CCCO2)=C(C)N1 (stereo not drawn)	13.3	-	-	-	-	-	-	-
Cc1cc(C(=O)NNC(=S)Nc2ccccc2)nn1C	-	-	-	-	-	-	.	.
C[C@@H]1CCCCO[C@H](CN(C)C(=O)Cc2ccccc2)[C@@H](C)CN([C@H](C)CO)C(=O)c2cc(N(C)C)ccc2O1	-	.	-	-	-	.	.	.
Cn1ccnc1CN1CCC[C@]2(CC[C@H](CCC#N)O2)C1	-	.	-	-	.	.	.	.
CC(O)CNc1ncnc2nc[nH]c12 (stereo not drawn)	-	-	-	-	-	-	.	.
CC(Cc1ccccc1)C(=O)Nc1ccc(Br)cc1 (stereo not drawn)	-	-	-	-	-	-	.	.
Cc1c(C(=O)OCC(=O)Nc2c(C)n(C)n(-c3ccccc3)c2=O)oc2ccccc12	-	-	-	-	-	-	.	.
CCN(C(=O)C1=COCCO1)c1nc2c(C)cccc2s1	9.3	-	-	-	-	-	-	-
O/N=C(\c1ccc(Cl)cc1Cl)c1ncc(C(F)(F)F)cc1Cl	11.8	-	-	-	-	-	28.6	12.9
Clc1ccc(OCc2nc(-c3ccccn3)n[nH]2)cc1	9.4	-	-	-	-	-	-	-
CC(=O)N1CCc2cc(NC(=O)C3(C)CCN3Cc3ccccc3OC(F)F)ccc21 (stereo not drawn)	-	.	-	-	-	.	.	.
COc1ccccc1N1CCN(C(=O)c2cc3c(=O)n4ccccc4nc3s2)CC1	-	-	-	-	-	-	.	.
SMILES	ADAM17 inh	GASC-1 inh	ADAM10 inh	proKLK7 act	NR2E3 ag-1	NR2E3 ag-2	ADAM10 ctr	ADAM17 confirm
C=CCSC1=C(C#N)C(c2ccccc2Cl)C(C(=O)c2cccs2)C(O)(C(F)(F)F)N1 (stereo not drawn)	8.6	-	-	-	-	-	-	-
CC(Sc1nc2cc(Cl)ccc2s1)C(=O)Nc1cccc(S(=O)(=O)N2CCOCC2)c1 (stereo not drawn)	9.5	-	-	-	-	-	23.6	15.1
COc1ccc(C2CC(=O)c3c(O)cc(O)cc3O2)c(CC=C(C)C)c1OC (stereo not drawn)	13.8	-	-	-	-	-	25.2	14.4
CC1=C2C3OC(=O)C(C)C3CCC2(C)C=C(Br)C1=O (stereo not drawn)	-	.	-	-	-	.	.	.
CN(C(=O)c1cccs1)C1(C)CCS(=O)(=O)C1 (stereo not drawn)	-	-	-	-	-	-	.	.
C/C(CCc1ccc2c(c1)OCO2)=N\N=C1\NC(=O)CC(C(=O)Nc2ccccc2F)S1 (stereo not drawn)	-	-	-	-	-	-	.	.
COc1cccc(-c2noc(C(C)n3nc(C)c([N+](=O)[O-])c3C)n2)c1 (stereo not drawn)	13.1	-	-	-	-	-	-	-
COc1ccc(CN(C)C(=O)c2ccc(COc3ccccc3)cc2)c(OC)c1	-	-	-	-	-	-	.	.
CCN(CC)C(=O)c1nc[nH]c1C(=O)N(CC)CC	9.2	-	-	-	-	-	-	-
COC(=O)[C@@]12CCCCN1[C@H](c1ccc(SC3CCCCC3)c(OC)c1)[C@@H]1C(=O)N(C)C(=O)[C@@H]12	10.1	-	-	-	-	-	29.1	17.1
CSCCC(NC(=O)c1ccc(Cl)cc1)C(=O)OCC(=O)Nc1cc(Cl)ccc1C#N (stereo not drawn)	-	-	-	-	-	-	.	.
Nc1[nH]c(C(=O)c2ccccc2)c(-c2cc(F)ccc2Br)c1C(=O)NCCc1c[nH]c2ccccc12	10.3	.	-	-	.	.	25.5	15.9
CCOC(=O)C1=C(O)/C(=C/c2ccc(-c3ccccc3C(=O)O)o2)SC1=Nc1ccc(OC)cc1	9.5	.	-	-	-	.	-	8.8
C=CC[C@@H](CC(=O)N(CCO)Cc1ccccc1)C(=O)N[C@@H](COC(=O)[C@@H](CC=C)Cc1ccc(F)cc1)Cc1c[nH]c2ccccc12	-	-	-	-	-	.	.	.
c1nc(NCc2ccc3c(c2)OCO3)c2cc(-c3ccoc3)ccc2n1	9.9	-	-	-	-	.	-	-
COc1ccc(C(=O)N(Cc2sccc2C)C2CCS(=O)(=O)C2)cc1 (stereo not drawn)	9.1	-	-	-	-	-	-	-
O=C(O)CCCN1C(=O)C2C3CCC(C3)C2C1=O (stereo not drawn)	9.1	.	-	-	-	.	-	-
